Assay outcomes deposited in PubChem BioAssay by several laboratories.
Diaph inh CS: diaphorase inhibitors and chemical oxidizers, primary screen, counter-screen for diaphorase-coupled primary assays, biochemical, uHTS, resorufin fluorescence. diaphorase resazurin-to-resorufin fluorescence, NADH, 16 min; bacterial (C. kluyveri) enzyme, not human. inhibition, % at 20 µM. 190,000 tested, 0.69% active. AID 1217, 2008;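 active means primary screen inhibition at 20 µM above a set limit, cut at about 50% in these data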;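 further: plate controls were DMSO with full reaction for no effect and wells lacking NADH for full effect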
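System: Diaphorase enzyme from Clostridium kluyveri | Amount: Enzyme working solution with 0.14 U/mL diaphorase | Benchmarks: No-NADH positive control and DMSO neutral control | Signal: Fluorescence of resorufin formed from resazurin, Ex 544/Em 590 nm | Schedule: 16-min room-temperature incubation before reading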
PfG6PD inh: PfG6PD enzyme inhibitors, primary screen, biochemical, fluorescence intensity, uHTS. glucose-6-phosphate dehydrogenase-6-phosphogluconolactonase (Plasmodium falciparum 3D7). PfGluPho enzyme, NADPH resazurin-diaphorase fluorescence. inhibition, % at 20 µM. 350,000 tested, 0.78% active. AID 504690, 2011;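 active means inhibition reaching at least a set limit at 20 µM in the primary screen, cut at about 59% in these data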;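 further: 0% = DMSO wells with substrate and 100% = DMSO wells lacking glucose-6-phosphate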
Tb hexokinase: Trypanosoma brucei hexokinase 1 inhibitors, primary screen, biochemical, G6PDH-coupled NADH absorbance, MLSCN library. AID 1430, 2008. recombinant TbHK1, G6PDH-coupled NADH A340. hexokinase 1 [Trypanosoma brucei]. inhibition, % at 10 µM. 220,000 tested, 0.11% active;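 active means inhibition of 50% or more in the single-dose primary screen; inactive means inhibition below 50%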
Diaphorase act: compounds boosting diaphorase resazurin reduction – biochemical, uHTS, resorufin fluorescence, counter-screen for diaphorase-coupled primary assays, primary screen; Diaphorase/resazurin coupled assay, 16 min; stronger effect = higher value; 1 = vehicle wells, 0 = NADH-free wells; activation factor at 20 µM; 190,000 tested, 0.005% active;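 active means diaphorase activity raised at least twofold by the compound at 20 µM; inactive means activation factor below 2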
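Material: Purified diaphorase enzyme from Clostridium kluyveri | Buffer or medium: 50 mM HEPES pH 7.4 with 4.542 mM MgCl2, 0.005% Tween 20 | Times: 16 min enzyme reaction, ambient temperature | Signal: Red resorufin fluorescence at 544/590 nm excitation/emission | Measure: Increased resorufin signal from activators or reducing compounds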
G6PDH counter: L. mesenteroides G6PDH inhibitors, counter-screen for G6PDH-coupled screening assays, biochemical, Leuconostoc mesenteroides enzyme; glucose-6-phosphate dehydrogenase [Leuconostoc mesenteroides]; Purified L. mesenteroides G6PDH, diaphorase/resazurin coupled fluorescence, 45 min; inhibition, % at 5 µM; 200,000 tested, 0.12% active; AID 1020, 2008; in the data active means inhibition above about 50%
HKDC1 inh: HKDC1 hexokinase inhibitors, primary screen, biochemical, fluorescence, uHTS | recombinant HKDC1, G6PDH/diaphorase resazurin coupled fluorescence | Q2TB90 | 340,000 tested, 0.16% active | inhibition, % at 20 µM;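 active means inhibition above about 35% when tested at 20 µM, limit read from the data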;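 further: plate controls were DMSO wells with enzyme for no effect and DMSO wells lacking enzyme for full effect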
Target sequence (Q2TB90 whole entry, looked up): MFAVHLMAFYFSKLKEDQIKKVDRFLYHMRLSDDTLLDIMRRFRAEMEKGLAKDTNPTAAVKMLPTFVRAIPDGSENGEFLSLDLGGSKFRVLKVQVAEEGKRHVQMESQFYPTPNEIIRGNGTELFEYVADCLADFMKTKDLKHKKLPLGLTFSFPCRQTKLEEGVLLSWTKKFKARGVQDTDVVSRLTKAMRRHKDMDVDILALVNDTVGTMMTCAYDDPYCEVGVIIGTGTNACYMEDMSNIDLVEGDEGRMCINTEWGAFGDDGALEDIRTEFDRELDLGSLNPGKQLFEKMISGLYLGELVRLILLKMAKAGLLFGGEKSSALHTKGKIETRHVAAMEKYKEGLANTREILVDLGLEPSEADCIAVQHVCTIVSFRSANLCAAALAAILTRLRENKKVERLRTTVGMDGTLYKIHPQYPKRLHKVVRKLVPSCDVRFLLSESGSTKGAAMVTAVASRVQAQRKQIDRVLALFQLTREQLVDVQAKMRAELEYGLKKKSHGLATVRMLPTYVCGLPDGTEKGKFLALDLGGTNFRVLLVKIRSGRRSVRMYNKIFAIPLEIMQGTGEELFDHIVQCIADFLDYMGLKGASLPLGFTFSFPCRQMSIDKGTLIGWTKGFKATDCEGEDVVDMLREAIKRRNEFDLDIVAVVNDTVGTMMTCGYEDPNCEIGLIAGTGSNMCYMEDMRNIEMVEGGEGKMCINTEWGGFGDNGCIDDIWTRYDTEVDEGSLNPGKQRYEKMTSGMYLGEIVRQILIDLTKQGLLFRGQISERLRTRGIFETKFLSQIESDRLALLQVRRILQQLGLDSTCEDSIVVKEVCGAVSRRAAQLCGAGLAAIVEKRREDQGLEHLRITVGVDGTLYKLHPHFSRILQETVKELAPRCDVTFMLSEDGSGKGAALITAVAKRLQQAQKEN
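Assay system: recombinant HKDC1 hexokinase; detection: coupled resazurin fluorescence, excitation 525 nm, emission 613 nm; benchmarks: DMSO-plus-enzyme-mix negative control, buffer-substituted positive control; compound dosing: single 20 µM dose; schedule: 90 min at room temperature in dark; also added: glucose plus 1 mM ATP as hexokinase substrates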
PfGluPho conf: PfG6PD inhibitors, hit retest, confirmation, biochemical, fluorescence intensity, single concentration. shares compounds with PfG6PD inh. recombinant PfGluPho, NADPH-diaphorase-resazurin fluorescence. inhibition, % at 20 µM. 2,400 tested, 34% active. AID 504753, 2011;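 active means inhibition of at least 50% at 20 µM in any single replicate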;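 further: 0% = DMSO with substrate and 100% = DMSO lacking glucose-6-phosphate substrate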
Diaphorase 10uM: diaphorase inhibitors and chemical oxidizers, confirmation, counter-screen for P. falciparum G6PD inhibitor project, biochemical, fluorescence intensity, 10 µM NADPH. shares compounds with PfG6PD inh. diaphorase-coupled resazurin reduction, NADPH 10 uM. inhibition, % at 20 µM. 820 tested, 39% active. AID 504862, 2011;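 active means average inhibition reaching 50% or more with the compound at 20 µM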;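 further: resorufin red fluorescence formed as diaphorase reduces resazurin using NADPH; 0% = DMSO with enzyme and 100% = DMSO without enzyme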
Diaphorase 30uM: diaphorase inhibitors and chemical oxidizers, confirmation, counter-screen for P. falciparum G6PD inhibitor project, biochemical, fluorescence intensity, 30 µM NADPH. shares compounds with PfG6PD inh. Diaphorase/resazurin coupled assay, resorufin fluorescence. inhibition, % at 20 µM. 820 tested, 29% active. AID 504863, 2011;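 active means inhibition averaging 50% or more, tested at 20 µM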;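 further: 0% = DMSO with enzyme and 100% = DMSO wells lacking diaphorase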
An asterisk follows results filed as active. Sampled rows, rich in hits. Any-hit rate of the full collection: about 1.3%.

Screening COc1cc(NC(=O)CN2C(=O)COc3ccccc32)cc(OC)c1 returned PfG6PD inh -17.5 and HKDC1 inh -1.4.
Cc1ccc(O)c(N=Cc2ccc(C)s2)c1 was read as Diaph inh CS 35.2, PfG6PD inh 67.0*, Tb hexokinase 3.3, Diaphorase act 0.6, G6PDH counter 35.9, HKDC1 inh 16.1 and PfGluPho conf 19.8.
For [O-]/[N+](=C\c1ccco1)c1ccc(Cl)cc1 the results were PfG6PD inh 88.8*, HKDC1 inh -1.2, PfGluPho conf 61.9*, Diaphorase 10uM 38.4 and Diaphorase 30uM 12.8.
Screening Cc1ccc(-n2nnnc2C(Cl)(Cl)c2nnnn2-c2ccc(C)cc2)cc1 returned Diaph inh CS 29.0, PfG6PD inh 71.6*, Tb hexokinase -2.6, Diaphorase act 0.7, G6PDH counter 0.0, HKDC1 inh 14.0 and PfGluPho conf 43.4.
Screening C#CCOCCOCCOCCNc1nc(N2CCOCC2)nc(N2CCN(C(=O)[C@H](CCCCN)n3cc(CCCC)nn3)CC2)n1 returned PfG6PD inh 13.7 and HKDC1 inh -4.7.
O=S(=O)(Nc1ccc2oc(-c3ccccc3)nc2c1)c1ccccc1 was read as Diaph inh CS 16.2, PfG6PD inh 88.0*, Tb hexokinase -6.5, Diaphorase act 0.8, G6PDH counter 6.4, HKDC1 inh 6.0 and PfGluPho conf 37.7.
For O=c1[nH]nc(CNc2ccc(C(F)(F)F)cc2)c2ccccc12 the results were Diaph inh CS 9.5, PfG6PD inh 29.6, Tb hexokinase -0.9, Diaphorase act 0.9, G6PDH counter 8.5 and HKDC1 inh 6.8.
For Cc1ccc(S(=O)(=O)N2CCN(C(=O)CN3CCN(c4ccc(O)cc4)CC3)CC2)cc1 the results were PfG6PD inh 63.5*, HKDC1 inh 2.3 and PfGluPho conf 25.1.
For Cc1cc(C)c(C)c(S(=O)(=O)N(C)C2CCN(C)CC2)c1C the results were PfG6PD inh 5.0 and HKDC1 inh -2.0.
O=C(Nc1ccccc1C(=O)O)c1ccc2ccccc2n1 was read as Diaph inh CS 13.1, PfG6PD inh 73.7*, Tb hexokinase -3.2, Diaphorase act 0.9, G6PDH counter 9.0, HKDC1 inh -0.4, PfGluPho conf 70.4*, Diaphorase 10uM 58.9* and Diaphorase 30uM 67.6*.
O=C1CCCC(O)=C1C(C#Cc1ccccc1)C1=C(O)CCCC1=O was read as Diaph inh CS 25.3, PfG6PD inh 63.9*, Tb hexokinase 5.0, Diaphorase act 0.7, G6PDH counter -19.4, HKDC1 inh 28.7 and PfGluPho conf 39.7.
CCOC(=O)c1sc(=S)n(-c2cc(OC)ccc2OC)c1N was read as Diaph inh CS 13.4, PfG6PD inh 78.1*, Tb hexokinase -9.7, Diaphorase act 0.9, G6PDH counter 2.0, HKDC1 inh -15.2 and PfGluPho conf 45.1.
Cc1ccc([C@H]2N[C@]3(CCCN(Cc4ccc(C(F)(F)F)cc4)C3=O)[C@H]3C(=O)N(Cc4ccccc4)C(=O)[C@@H]23)cc1 was read as PfG6PD inh 10.1.
Screening CCCC(=O)NC(c1cccs1)c1cc([N+](=O)[O-])c2cccnc2c1O (stereo not given) returned Diaph inh CS 42.9, PfG6PD inh 7.3, Tb hexokinase 4.6, Diaphorase act 0.6, G6PDH counter 42.1 and HKDC1 inh -8.6.
CCC1CCc2c(sc(NC(=O)c3ccco3)c2C(N)=O)C1 (stereo not given) was read as Diaph inh CS 24.4, PfG6PD inh 7.9, Tb hexokinase -12.4, Diaphorase act 0.8, G6PDH counter 2.1 and HKDC1 inh 5.4.
`CCc1nnc(N/N=C/c2c(C)[nH]c3ccccc23)n1N` gave Diaph inh CS 9.3, PfG6PD inh 60.2*, Tb hexokinase -16.9, Diaphorase act 0.9, G6PDH counter 8.6, HKDC1 inh 15.2 and PfGluPho conf 38.1.
`COc1ccc(C(=S)N2CCN(c3ccccc3C)CC2)cc1OC` gave PfG6PD inh 33.9 and HKDC1 inh 3.2.
`O=C1C2C3C=CC(CC3)C2C(=O)N1/N=C/c1ccc(O)c(O)c1` (stereo not given) gave Diaph inh CS 32.4, PfG6PD inh -20.0, Tb hexokinase -27.0, Diaphorase act 0.7, G6PDH counter 6.3 and HKDC1 inh -10.7.
O=C(c1cc(Br)c(Br)s1)N1CCc2ccccc2C1 was read as PfG6PD inh 6.5 and HKDC1 inh 4.0.
`Cc1ccc(CNC(=O)CCNS(=O)(=O)c2cccc3nsnc23)cc1` gave PfG6PD inh 4.5 and HKDC1 inh -4.5.
`CC(=O)c1cc2c(cc1NC(=O)C1CCC1)OCO2` gave Diaph inh CS -5.1, PfG6PD inh -17.8, Tb hexokinase -2.4, Diaphorase act 1.1, G6PDH counter 9.9 and HKDC1 inh 10.0.
For O=C(NCCCN1CCOCC1)C(=O)NCC1CCCO1 (stereo not given) the results were Diaph inh CS 4.7, PfG6PD inh 3.5, Tb hexokinase 31.3, Diaphorase act 1, G6PDH counter -0.8 and HKDC1 inh -11.2.
Screening COC(=O)c1sc(=S)n(-c2cc(F)ccc2F)c1N returned Diaph inh CS 12.4, PfG6PD inh 59.5*, Tb hexokinase -11.1, Diaphorase act 0.9, G6PDH counter -2.5, HKDC1 inh -19.5 and PfGluPho conf 21.1.
COc1ccc(-c2nc(-c3ccccc3)c(-c3cc([N+](=O)[O-])ccc3C)[nH]2)cc1O was read as Diaph inh CS 28.7, PfG6PD inh 46.7, Tb hexokinase -8.5, Diaphorase act 0.7, G6PDH counter 6.4 and HKDC1 inh 8.0.
`Clc1ccccc1NN=Cc1ccccn1` gave PfG6PD inh -2.6.
